The source made the active and inactive calls. No cut-off for these calls is given here.
What was measured:
[1] = Inhibition of bovine chymotrypsin using flurogenic substrate as chymotrypsin substrate 2 by fluorescence assay; set-up: species or system Bos taurus
Summary of the method: (§1)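 Progress-curve inhibition kinetics for irreversible covalent inhibitors, fitted to a two-step model: reversible non-covalent binding, then irreversible reaction with the enzyme. kinact is the rate constant of the irreversible step at infinite inhibitor concentration. KI is the inhibitor concentration giving an observed rate constant of 1/2 kinact. The kinact/KI ratio expresses overall potency. Inhibitors were tested as diastereomer mixtures; the dilution series spanned 200 to 26.7 μM.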

[2] = species on record: Bos taurus; assay: Inhibition of bovine chymotrypsin assessed as inactivation constant using flurogenic substrate as chymotrypsin substrate 2 by fluorescence assay; summary of the method: as §1
[3] = species on record: Bos taurus; assay: Inhibition of bovine chymotrypsin assessed as ratio of Kinact to Ki using flurogenic substrate as chymotrypsin substrate 2 by fluorescence assay; summary of the method: as §1
[4] = species on record: Bos taurus; assay: Inhibition of bovine chymotrypsin at 100 uM preincubated for 30 mins followed by FP-rhodamine addition measured after 30 mins by fluorescence assay
Summary of the method: (§2)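 Competitive activity-based protein profiling. Enzyme was treated with compound at 100 μM, or with DMSO control. Residual active enzyme was then labeled with the general serine hydrolase activity-based probe FP-rhodamine and detected by fluorescent labeling.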

[5] = molecular target: T1, Cathepsin G (Homo sapiens) (UniProt P08311); assay: Inhibition of human cathepsin G at 100 uM preincubated for 30 mins followed by FP-rhodamine addition measured after 30 mins by fluorescence assay; summary of the method: as §2
T1 sequence (whole entry): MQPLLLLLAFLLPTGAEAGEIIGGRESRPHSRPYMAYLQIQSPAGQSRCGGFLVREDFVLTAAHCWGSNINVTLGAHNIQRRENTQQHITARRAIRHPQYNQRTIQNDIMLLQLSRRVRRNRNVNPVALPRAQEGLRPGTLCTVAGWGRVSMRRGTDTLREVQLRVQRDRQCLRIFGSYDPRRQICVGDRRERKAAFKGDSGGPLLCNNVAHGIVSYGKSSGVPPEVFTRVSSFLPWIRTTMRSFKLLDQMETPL

[6] = molecular target: T2, Neutrophil elastase (Homo sapiens, UniProt P08246); assay: Inhibition of human neutrophil elastase using flurogenic substrate as elastase substrate V by fluorescence assay; summary of the method: as §1
T2 sequence (P08246 whole entry): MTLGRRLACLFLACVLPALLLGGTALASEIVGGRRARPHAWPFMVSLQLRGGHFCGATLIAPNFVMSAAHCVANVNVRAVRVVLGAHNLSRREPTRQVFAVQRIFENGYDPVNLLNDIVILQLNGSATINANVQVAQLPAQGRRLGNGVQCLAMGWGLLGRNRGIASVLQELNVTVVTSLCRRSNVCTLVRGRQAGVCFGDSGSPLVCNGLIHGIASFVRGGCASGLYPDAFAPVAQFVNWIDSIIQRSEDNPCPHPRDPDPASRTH

[7] = molecular target: T3, Neutrophil elastase (Homo sapiens) (UniProt P08246); assay: Inhibition of human neutrophil Elastase assessed as inactivation constant using flurogenic substrate as elastase substrate V by fluorescence assay; summary of the method: as §1
T3 sequence (whole entry): T2 sequence (P08246 whole entry)

[8] = molecular target: T3, Neutrophil elastase (Homo sapiens); assay: Inhibition of human neutrophil Elastase assessed as ratio of Kinact to Ki using flurogenic substrate as elastase substrate V by fluorescence assay; summary of the method: as §1
[9] = species on record: Sus scrofa; assay: Inhibition of porcine pancreatic elastase assessed as ratio of Kinact to Ki using flurogenic substrate as elastase substrate V by fluorescence assay; summary of the method: as §1
[10] = Inhibition of porcine pancreatic elastase using flurogenic substrate as elastase substrate V by fluorescence assay; set-up: species or system Sus scrofa; summary of the method: as §1
[11] = molecular target: T3, Neutrophil elastase (Homo sapiens); assay: Inhibition of human neutrophil Elastase at 100 uM preincubated for 30 mins followed by FP-rhodamine addition measured after 30 mins by fluorescence assay; summary of the method: as §2
[12] = species on record: Sus scrofa; details: 100 uM

With `O=C(NC(Cc1ccccc1)P(=O)(Oc1ccccc1)Oc1ccccc1)OCc1ccccc1` (stereo not drawn) the Ki [1] was 0.69 µM, the Kinact [2] was 5.63 ×10⁻³ /s and the Ratio [3] was 8.1 ×10³ /M/s.
With `CC(C)CC(NC(=O)OCc1ccccc1)P(=O)(Oc1ccccc1)C(C)(C)C` (stereo not drawn) the inhibition [4] was “inactive”.
With `CC(C)CC(NC(=O)OCc1ccccc1)P(=O)(Oc1ccccc1)c1ccccc1` (stereo not drawn) the Ki [1] was 21.6 µM, the Kinact [2] was 21.1 ×10⁻³ /s and the inhibition [4] was “Active”. It also gave a Ratio [3] of 978 M⁻¹ s⁻¹.
With `O=C(NC(Cc1ccccc1)P(=O)(Oc1ccccc1)c1ccccc1)OCc1ccccc1` (stereo not drawn) the Ki [1] was 1.4 µM, the Kinact [2] was 23 ×10⁻³ /s and the inhibition [5] was “Active”. For the same molecule, the inhibition [4] was “Active” and the Ratio [3] was 16.4 ×10³ /M/s.
With `CC(C)(C)P(=O)(Oc1ccccc1)C(NC(=O)OCc1ccccc1)c1ccccc1` (stereo not drawn) the inhibition [4] was “inactive”.
`CC(C)C(NC(=O)OCc1ccccc1)P(=O)(Oc1ccccc1)Oc1ccccc1` (stereo not drawn) showed a Ki [6] of 2.96 µM, a Kinact [7] of 0.59 ×10⁻³ /s and a Ratio [8] of 200 M⁻¹ s⁻¹. For the same molecule, the Ratio [9] was “inactive”.
With `CCCP(=O)(Oc1ccccc1)C(NC(=O)OCc1ccccc1)C(C)C` (stereo not drawn) the inhibition [4] was “inactive”.
For `CC(C)C(NC(=O)OCc1ccccc1)P(=O)(Oc1ccccc1)C(C)(C)C` (stereo not drawn), the inhibition [4] was “inactive”.
With `CCCP(=O)(Oc1ccccc1)C(CC(C)C)NC(=O)OCc1ccccc1` (stereo not drawn) the Ki [1] was 13 µM, the Kinact [2] was 2.44 ×10⁻³ /s and the inhibition [4] was “Active”. For the same molecule, the Ratio [3] was 188 M⁻¹ s⁻¹.
With `CCCP(=O)(Oc1ccccc1)C(NC(=O)OCc1ccccc1)c1ccccc1` (stereo not drawn) the Ki [1] was 14.5 µM, the Kinact [2] was 5.84 ×10⁻³ /s and the inhibition [4] was “Active”. It also gave a Ratio [3] of 404 M⁻¹ s⁻¹.
`CC(C)C(NC(=O)OCc1ccccc1)P(=O)(Oc1ccccc1)c1ccccc1` (stereo not drawn) gave a Ki [6] of 51 µM, a Ki [10] of 132 µM and a Ki [1] of 7.42 µM. For the same molecule, the inhibition [11] was “Active”, the inhibition [4] was “Active” and the inhibition [12] was “Active”.
For `O=C(NC(c1ccccc1)P(=O)(Oc1ccccc1)c1ccccc1)OCc1ccccc1` (stereo not drawn), the Ki [1] was 0.46 µM, the Kinact [2] was 1.57 ×10⁻³ /s and the inhibition [4] was “Active”. For the same molecule, the Ratio [3] was 3.4 ×10³ /M/s.

Source: ChEMBL document CHEMBL4622994, “Facile Synthesis of Aminomethyl Phosphinate Esters as Serine Protease Inhibitors with Primed Site Interaction” (ACS Med Chem Lett, 2020)
